Laboratory results taken from ChEMBL document CHEMBL3232922, “Discovery and SAR of 6-alkyl-2,4-diaminopyrimidines as histamine H₄ receptor antagonists” (J Med Chem, 2014).

How the values were obtained:
[1] = Half life in human liver microsomes; format: ADME
[2] = Half life in rat at 10 mg/kg, po; format: ADME, organism-based; set-up: dose 10 mg/kg, route oral; conditions: in vivo
[3] = Cmax in beagle dog at 10 mg/kg, po; format: ADME, organism-based, Canis lupus familiaris; set-up: dose 10 mg/kg, route oral; conditions: in vivo
Histamine H4 receptor [4] = target: T1, Histamine H4 receptor (Rattus norvegicus, UniProt Q91ZY1); assay: Displacement of [3H]histamine from rat histamine H4 receptor expressed in SK-N-MC cells after 45 mins by competition binding analysis; format: cell-based
How it was run: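 Transfected cells expressing the H4 receptor, competition against [3H]histamine. Ki is the geometric mean of at least three independent determinations (each in triplicate), calculated by the Cheng–Prusoff equation.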

[5] = AUC in Sprague-Dawley rat at 2 mg/kg, iv; format: ADME, organism-based; set-up: dose 2 mg/kg, route intravenous; conditions: plasma
Cytochrome P450 1A2 = target: T2, Cytochrome P450 1A2 (Homo sapiens, UniProt P05177); assay: Inhibition of CYP1A2 (unknown origin) at 50 to 100 uM; format: ADME
T2 sequence (P05177 whole entry): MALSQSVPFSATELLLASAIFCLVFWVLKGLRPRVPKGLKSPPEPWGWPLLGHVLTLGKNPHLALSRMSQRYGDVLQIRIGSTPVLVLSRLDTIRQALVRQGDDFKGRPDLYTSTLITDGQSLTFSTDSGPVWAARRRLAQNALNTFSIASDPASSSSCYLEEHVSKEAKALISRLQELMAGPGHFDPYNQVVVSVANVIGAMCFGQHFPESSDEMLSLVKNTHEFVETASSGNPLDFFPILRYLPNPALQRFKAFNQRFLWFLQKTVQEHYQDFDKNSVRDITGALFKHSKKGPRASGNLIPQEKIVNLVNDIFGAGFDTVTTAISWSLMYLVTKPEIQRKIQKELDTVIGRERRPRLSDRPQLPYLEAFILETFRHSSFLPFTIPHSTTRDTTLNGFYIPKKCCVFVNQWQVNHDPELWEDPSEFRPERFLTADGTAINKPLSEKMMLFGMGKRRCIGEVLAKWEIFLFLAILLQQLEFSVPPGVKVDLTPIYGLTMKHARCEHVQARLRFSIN

[6] = target: Voltage-gated inwardly rectifying potassium channel KCNH2 (Homo sapiens, UniProt Q12809); assay: Inhibition of human ERG channel transfected in HEK293 cells assessed as K+ current at up to 10 uM by patch clamp assay; format: cell-based
[7] = Antagonist activity at monkey histamine H4 receptor; set-up: species or system Macaca mulatta
Cytochrome P450 2D6 = Cytochrome P450 2D6 (Homo sapiens, UniProt P10635); assay: Inhibition of CYP2D6 (unknown origin) at 50 to 100 uM; format: ADME
[8] = Half life in Balb/c mouse at 2 mg/kg, iv; format: ADME, organism-based; set-up: dose 2 mg/kg, route intravenous; conditions: in vivo
Histamine H3 receptor = Histamine H3 receptor (Homo sapiens, UniProt Q9Y5N1); assay: Displacement of [3H]N-alpha-methylhistamine from human recombinant histamine H3 receptor expressed in SK-N-MC cells after 45 mins by competition binding analysis; format: cell-based
[9] = Half life in mouse brain at 5 mg/kg, po administered as single dose by LC-MS/MS analysis; format: ADME, organism-based; set-up: dose 5 mg/kg, route oral
How it was run: (§1)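 Mice received one oral dose of 5 mg/kg. Brain, liver and kidneys were surgically removed from three mice per time point for up to 96 h after dosing. Tissue drug levels were measured by LC–MS/MS with a lower limit of quantitation of 1 ng/g. Tmax and t1/2 are reported as means.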

[10] = Fraction unbound in mouse plasma; format: ADME, cell-free
Cytochrome P450 3A4 = Cytochrome P450 3A4 (Homo sapiens, UniProt P08684); assay: Inhibition of CYP3A4 (unknown origin) at 50 to 100 uM; format: ADME
[11] = Tmax in mouse kidney at 5 mg/kg, po administered as single dose by LC-MS/MS analysis; format: ADME, organism-based; set-up: dose 5 mg/kg, route oral; how it was run: as §1
Histamine H4 receptor [12] = target: T1, Histamine H4 receptor; assay: Antagonist activity at rat histamine H4 receptor expressed in SK-N-MC cells assessed as reduction of histamine-induced inhibition of cAMP-mediated beta-galactosidase reporter gene activity treated 10 mins prior to histamine challenge by microplate reader analysis; format: functional, cell-based; conditions: read-out: pA2 (converted)
[13] = AUC in beagle dog at 2 mg/kg, iv; format: ADME, organism-based, Canis lupus familiaris, Plasma; set-up: dose 2 mg/kg, route intravenous; conditions: beagle, plasma
Mus musculus = assay: Antiinflammatory activity against po dosed collagen-induced arthritis mouse model assessed as inhibition of clinical score; format: functional, organism-based
How it was run: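 Mouse collagen-induced arthritis model. Compound was given orally in 20% hydroxypropyl-β-cyclodextran, with eight mice per group.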

[14] = Tmax in Sprague-Dawley rat at 50 mg/kg, po; format: ADME, organism-based; set-up: dose 50 mg/kg, route oral; conditions: in vivo
[15] = Half life in dog liver microsomes; format: ADME, Canis lupus familiaris
[16] = Half life in rat microsomes; format: ADME, Microsome
[17] = Tmax in mouse liver at 5 mg/kg, po administered as single dose by LC-MS/MS analysis; format: ADME, organism-based; set-up: dose 5 mg/kg, route oral; how it was run: as §1
[18] = Cmax in Sprague-Dawley rat at 500 mg/kg, po; format: ADME, organism-based; set-up: dose 500 mg/kg, route oral; conditions: in vivo
Histamine H4 receptor [19] = target: Histamine H4 receptor (Homo sapiens, UniProt Q9H3N8); assay: Agonist activity at human H4 receptor
Cytochrome P450 2C9 = Cytochrome P450 2C9 (Homo sapiens, UniProt P11712); assay: Inhibition of CYP2C9 (unknown origin) at 50 to 100 uM; format: ADME
[20] = Cmax in Balb/c mouse at 20 mg/kg, po; format: ADME, organism-based; set-up: dose 20 mg/kg, route oral; conditions: in vivo
Histamine H4 receptor [21] = target: T3, Histamine H4 receptor (Cavia porcellus, UniProt Q91ZY3); assay: Binding affinity to guinea pig histamine H4 receptor
T3 sequence (Q91ZY3 whole entry): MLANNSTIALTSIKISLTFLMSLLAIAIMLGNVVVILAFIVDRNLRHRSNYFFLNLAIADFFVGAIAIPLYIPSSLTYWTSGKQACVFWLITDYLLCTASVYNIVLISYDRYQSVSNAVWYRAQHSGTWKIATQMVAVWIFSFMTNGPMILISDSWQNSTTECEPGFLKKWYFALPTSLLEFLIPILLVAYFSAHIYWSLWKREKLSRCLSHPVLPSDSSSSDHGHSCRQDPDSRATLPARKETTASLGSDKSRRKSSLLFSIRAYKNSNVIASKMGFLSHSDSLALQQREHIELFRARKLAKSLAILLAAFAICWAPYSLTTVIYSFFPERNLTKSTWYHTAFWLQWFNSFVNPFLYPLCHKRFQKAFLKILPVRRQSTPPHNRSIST

Histamine H4 receptor [22] = target: T4, Histamine H4 receptor (Mus musculus, UniProt Q91ZY2); assay: Antagonist activity at mouse histamine H4 receptor expressed in SK-N-MC cells assessed as reduction of histamine-induced inhibition of cAMP-mediated beta-galactosidase reporter gene activity treated 10 mins prior to histamine challenge by microplate reader analysis; format: functional, cell-based; conditions: read-out: pA2 (converted)
T4 sequence (Q91ZY2 whole entry): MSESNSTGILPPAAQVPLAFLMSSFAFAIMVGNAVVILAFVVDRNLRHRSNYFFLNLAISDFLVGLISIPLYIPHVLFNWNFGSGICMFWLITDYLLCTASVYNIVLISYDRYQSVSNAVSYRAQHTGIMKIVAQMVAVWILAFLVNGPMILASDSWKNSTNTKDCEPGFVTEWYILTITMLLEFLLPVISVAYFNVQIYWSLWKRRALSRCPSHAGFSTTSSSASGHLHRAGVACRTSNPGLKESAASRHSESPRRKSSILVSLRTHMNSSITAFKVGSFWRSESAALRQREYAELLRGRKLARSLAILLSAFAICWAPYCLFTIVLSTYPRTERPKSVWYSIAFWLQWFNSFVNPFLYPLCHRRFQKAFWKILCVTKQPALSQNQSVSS

[23] = Initial plasma concentration in Sprague-Dawley rat at 2 mg/kg, iv; format: ADME, organism-based; set-up: dose 2 mg/kg, route intravenous

T1 sequence (Q91ZY1 whole entry): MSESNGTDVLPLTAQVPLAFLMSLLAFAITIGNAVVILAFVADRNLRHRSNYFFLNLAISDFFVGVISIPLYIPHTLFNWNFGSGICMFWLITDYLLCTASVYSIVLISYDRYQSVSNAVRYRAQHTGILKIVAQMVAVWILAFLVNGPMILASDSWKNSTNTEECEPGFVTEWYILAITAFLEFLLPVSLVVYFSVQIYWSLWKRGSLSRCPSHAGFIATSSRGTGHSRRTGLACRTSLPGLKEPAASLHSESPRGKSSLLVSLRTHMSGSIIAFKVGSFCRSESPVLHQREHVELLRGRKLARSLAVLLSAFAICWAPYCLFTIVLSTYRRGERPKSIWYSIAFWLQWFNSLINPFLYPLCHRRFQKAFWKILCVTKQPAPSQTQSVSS
Sequence of Voltage-gated inwardly rectifying potassium channel KCNH2 (Q12809 whole entry): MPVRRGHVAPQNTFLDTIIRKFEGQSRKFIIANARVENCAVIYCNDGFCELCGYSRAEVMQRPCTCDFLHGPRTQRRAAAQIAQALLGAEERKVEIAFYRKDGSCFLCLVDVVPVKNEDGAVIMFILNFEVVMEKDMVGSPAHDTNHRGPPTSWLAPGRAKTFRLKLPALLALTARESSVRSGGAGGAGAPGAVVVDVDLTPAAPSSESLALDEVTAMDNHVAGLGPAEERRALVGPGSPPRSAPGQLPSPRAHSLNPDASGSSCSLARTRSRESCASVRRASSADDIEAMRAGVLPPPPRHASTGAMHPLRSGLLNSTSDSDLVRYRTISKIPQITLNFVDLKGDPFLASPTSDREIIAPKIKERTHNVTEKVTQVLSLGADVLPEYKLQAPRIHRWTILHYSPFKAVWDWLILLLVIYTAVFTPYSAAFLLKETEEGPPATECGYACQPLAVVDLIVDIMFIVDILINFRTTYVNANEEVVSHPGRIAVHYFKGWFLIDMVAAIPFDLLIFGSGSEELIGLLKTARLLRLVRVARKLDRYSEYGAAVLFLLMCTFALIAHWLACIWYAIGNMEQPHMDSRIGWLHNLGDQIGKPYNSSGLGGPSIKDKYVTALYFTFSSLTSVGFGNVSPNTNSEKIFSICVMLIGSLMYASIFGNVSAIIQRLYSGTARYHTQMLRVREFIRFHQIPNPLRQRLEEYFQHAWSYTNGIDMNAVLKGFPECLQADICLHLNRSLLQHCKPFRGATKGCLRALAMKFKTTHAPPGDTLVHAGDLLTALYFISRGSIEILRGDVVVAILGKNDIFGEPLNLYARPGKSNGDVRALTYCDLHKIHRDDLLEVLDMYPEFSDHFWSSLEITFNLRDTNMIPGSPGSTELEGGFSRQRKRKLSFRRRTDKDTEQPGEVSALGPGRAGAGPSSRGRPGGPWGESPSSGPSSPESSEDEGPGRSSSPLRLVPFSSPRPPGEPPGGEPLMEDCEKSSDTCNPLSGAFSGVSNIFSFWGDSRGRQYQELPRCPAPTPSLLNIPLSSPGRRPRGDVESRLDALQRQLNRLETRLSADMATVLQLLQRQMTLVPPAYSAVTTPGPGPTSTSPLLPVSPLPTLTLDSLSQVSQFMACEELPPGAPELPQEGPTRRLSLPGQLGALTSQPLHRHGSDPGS
Sequence of Histamine H4 receptor (Homo sapiens, UniProt Q9H3N8) (Q9H3N8 whole entry): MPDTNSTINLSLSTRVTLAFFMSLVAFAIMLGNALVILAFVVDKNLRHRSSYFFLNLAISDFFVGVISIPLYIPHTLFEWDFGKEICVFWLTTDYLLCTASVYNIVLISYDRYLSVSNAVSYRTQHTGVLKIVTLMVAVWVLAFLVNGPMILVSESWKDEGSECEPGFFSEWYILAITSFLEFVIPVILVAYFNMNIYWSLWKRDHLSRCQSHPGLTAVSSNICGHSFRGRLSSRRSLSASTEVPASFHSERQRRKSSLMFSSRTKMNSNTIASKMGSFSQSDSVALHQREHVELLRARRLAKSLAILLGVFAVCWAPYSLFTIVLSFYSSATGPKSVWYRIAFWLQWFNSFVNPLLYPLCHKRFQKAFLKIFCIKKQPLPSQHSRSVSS
Sequence of Histamine H3 receptor (Q9Y5N1 whole entry): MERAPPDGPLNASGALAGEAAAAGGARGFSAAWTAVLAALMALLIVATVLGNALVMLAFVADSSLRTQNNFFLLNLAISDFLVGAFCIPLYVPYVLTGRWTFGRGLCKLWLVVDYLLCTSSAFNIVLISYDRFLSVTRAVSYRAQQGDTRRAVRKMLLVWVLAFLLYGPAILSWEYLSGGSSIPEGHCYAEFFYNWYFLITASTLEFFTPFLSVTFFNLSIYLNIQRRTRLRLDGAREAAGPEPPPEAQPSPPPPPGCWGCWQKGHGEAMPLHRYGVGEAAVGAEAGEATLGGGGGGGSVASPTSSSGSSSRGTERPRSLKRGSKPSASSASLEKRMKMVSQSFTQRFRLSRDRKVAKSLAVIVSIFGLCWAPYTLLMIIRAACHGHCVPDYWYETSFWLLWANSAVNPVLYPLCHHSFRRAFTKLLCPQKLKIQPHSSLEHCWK
Sequence of Cytochrome P450 3A4 (P08684 whole entry): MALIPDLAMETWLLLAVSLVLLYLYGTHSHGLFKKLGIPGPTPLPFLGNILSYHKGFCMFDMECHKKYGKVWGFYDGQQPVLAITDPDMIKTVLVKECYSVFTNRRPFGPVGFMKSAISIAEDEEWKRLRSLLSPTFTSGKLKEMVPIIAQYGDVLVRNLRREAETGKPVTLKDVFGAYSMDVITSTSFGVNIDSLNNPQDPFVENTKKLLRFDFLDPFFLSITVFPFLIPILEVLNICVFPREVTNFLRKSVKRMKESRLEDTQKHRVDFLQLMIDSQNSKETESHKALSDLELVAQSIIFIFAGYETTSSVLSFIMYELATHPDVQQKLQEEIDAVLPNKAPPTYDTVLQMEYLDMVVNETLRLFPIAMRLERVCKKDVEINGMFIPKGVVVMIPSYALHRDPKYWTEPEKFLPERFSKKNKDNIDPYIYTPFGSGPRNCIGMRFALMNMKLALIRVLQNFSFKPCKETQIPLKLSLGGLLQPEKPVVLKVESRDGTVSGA
Sequence of Cytochrome P450 2D6 (P10635 whole entry): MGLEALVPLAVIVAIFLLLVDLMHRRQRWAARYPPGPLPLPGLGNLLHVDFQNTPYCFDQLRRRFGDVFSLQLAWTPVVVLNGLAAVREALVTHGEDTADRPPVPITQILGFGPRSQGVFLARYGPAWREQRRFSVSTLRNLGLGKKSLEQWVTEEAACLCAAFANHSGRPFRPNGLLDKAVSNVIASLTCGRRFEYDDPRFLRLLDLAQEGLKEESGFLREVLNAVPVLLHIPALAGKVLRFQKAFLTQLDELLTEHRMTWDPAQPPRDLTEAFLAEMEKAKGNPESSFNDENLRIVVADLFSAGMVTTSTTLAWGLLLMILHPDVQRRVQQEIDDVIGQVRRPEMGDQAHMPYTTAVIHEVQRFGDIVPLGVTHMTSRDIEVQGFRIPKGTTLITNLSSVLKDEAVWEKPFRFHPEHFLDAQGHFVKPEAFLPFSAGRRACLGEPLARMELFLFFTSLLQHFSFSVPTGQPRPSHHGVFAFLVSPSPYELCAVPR
Sequence of Cytochrome P450 2C9 (P11712 whole entry): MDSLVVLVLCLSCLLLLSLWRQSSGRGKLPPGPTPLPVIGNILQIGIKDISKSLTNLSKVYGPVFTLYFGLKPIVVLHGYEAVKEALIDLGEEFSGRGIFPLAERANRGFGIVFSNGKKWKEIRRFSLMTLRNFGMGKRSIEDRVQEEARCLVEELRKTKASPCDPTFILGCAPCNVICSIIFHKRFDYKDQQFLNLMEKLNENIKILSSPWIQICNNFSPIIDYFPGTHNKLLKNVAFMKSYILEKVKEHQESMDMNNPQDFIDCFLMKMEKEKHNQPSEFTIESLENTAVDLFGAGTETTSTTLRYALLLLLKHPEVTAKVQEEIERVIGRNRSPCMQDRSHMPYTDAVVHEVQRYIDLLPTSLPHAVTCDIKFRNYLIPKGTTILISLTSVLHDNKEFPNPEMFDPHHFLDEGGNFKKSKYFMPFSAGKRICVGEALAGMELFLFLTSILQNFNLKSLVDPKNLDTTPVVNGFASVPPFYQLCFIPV

## CC(C)c1cc(N2CC[C@@H](N)C2)nc(N)n1 [JNJ-39758979]
[1]
  half-life: > 2 h
[2]
  half-life: 7.5 h
[3]
  Cmax: 3.9 µM
Histamine H4 receptor [4]
  Ki: 188 nM
[5]
  AUC: 1.4 µM·h
Cytochrome P450 1A2
  inhibition (INH): Not Active
[6]
  inhibition (INH): Not Active
[7]
  pA2: 7.5
Cytochrome P450 2D6
  inhibition (INH): Not Active
[8]
  half-life: 7.8 h
Histamine H3 receptor
  Ki: 1040 nM
[9]
  half-life: 42.5 h
[10]
  fraction unbound: 0.76
Cytochrome P450 3A4
  inhibition (INH): Not Active
[11]
  Tmax: 2 h
Histamine H4 receptor [12]
  Kb: 63.1 nM
[13]
  AUC: 6.7 µM·h
Mus musculus
  inhibition: Dose-dependent effect
[14]
  Tmax: 2 h
[15]
  half-life: > 2 h
[16]
  half-life: 1.02 h
[17]
  Tmax: 2 h
[18]
  Cmax: 7.07 µM
Histamine H4 receptor [19]
  EC50: > 10000 nM
Cytochrome P450 2C9
  inhibition (INH): Not Active
[20]
  Cmax: 5.03 µM
Histamine H4 receptor [21]
  Ki: 306 nM
Histamine H4 receptor [22]
  Kb: 5.01 nM
[23]
  C0: 1.1 µM
